What was measured:
Type in all cases: functional, tissue-based
Histamine H1 receptor [1] = target: T1, Histamine H1 receptor (Cavia porcellus, UniProt P31389); test: (§1) In vitro for histamine H1 receptor antagonist activity against histamine-induced contractions on isolated guinea pig ileum; settings: read-out: pA2 (converted)
Histamine H1 receptor [2] = target: T1, Histamine H1 receptor; test: as §1
Outline: (§2)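 Isolated ileum from guinea pigs of either sex (~250 g), tested with racemates. Percent inhibition is taken against the submaximal contraction to 0.5 μM histamine without drug, with six observations per drug concentration. IC50 is the concentration giving 50% inhibition. pA2 = −log KB by Schild, where KB = B/(x−1) and x is the histamine half-maximal concentration ratio with/without antagonist.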

Histamine H1 receptor [3] = target: T1, Histamine H1 receptor; test: Compound was tested in vitro for histamine H1-antagonist activity against histamine-induced contractions on isolated guinea pig ileum; outline: as §2

T1 sequence (P31389 whole entry): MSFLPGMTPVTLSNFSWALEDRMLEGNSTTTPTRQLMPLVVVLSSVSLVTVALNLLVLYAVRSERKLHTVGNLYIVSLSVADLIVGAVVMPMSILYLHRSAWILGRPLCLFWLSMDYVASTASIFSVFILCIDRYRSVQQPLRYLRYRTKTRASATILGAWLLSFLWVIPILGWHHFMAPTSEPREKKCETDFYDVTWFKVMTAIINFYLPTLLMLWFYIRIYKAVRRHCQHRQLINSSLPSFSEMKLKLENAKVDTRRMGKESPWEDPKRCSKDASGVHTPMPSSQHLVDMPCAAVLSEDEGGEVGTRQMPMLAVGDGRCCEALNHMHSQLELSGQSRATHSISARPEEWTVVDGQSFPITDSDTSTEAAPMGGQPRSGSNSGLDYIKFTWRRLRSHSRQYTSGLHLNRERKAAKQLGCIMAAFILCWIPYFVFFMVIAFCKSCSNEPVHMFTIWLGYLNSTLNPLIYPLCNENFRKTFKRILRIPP

| SMILES | Kb (Histamine H1 receptor [1]) [µM] | IC50 (Histamine H1 receptor [2]) [µM] | IC50 (Histamine H1 receptor [3]) [µM] |
| --- | --- | --- | --- |
| COc1ccc(C2SCC(=O)N2CCCN(C)C)cc1 (configuration not stated) | 10 | > 100 |  |
| CN(C)CCCN1C(=O)CSC1c1cccc(Br)c1 (configuration not stated) | 0.398 | 60 |  |
| CN(C)CCCN1C(=O)CSC1c1cccc(F)c1 (configuration not stated) | 0.398 | 3.1 |  |
| CC(C)c1ccc(C2SCC(=O)N2CCCN(C)C)cc1 (configuration not stated) | 0.002 | 1 |  |
| CN(C)CCCN1C(=O)CSC1c1ccccc1 (configuration not stated) | 0.0398 | 20 |  |
| Cc1ccc(C2SCC(=O)N2CCCN(C)C)cc1 (configuration not stated) | 0.00501 | 1.2 |  |
| COc1cccc(C2SCC(=O)N2CCCN(C)C)c1 (configuration not stated) | 0.398 | 25 |  |
| Cc1cccc(C2SCC(=O)N2CCCN(C)C)c1 (configuration not stated) | 0.02 | 5 |  |
| CN(C)CCCN1C(=O)CSC1c1ccc([N+](=O)[O-])cc1 (configuration not stated) | 6.31 | > 100 |  |
| CN(C)CCCN1C(=O)CSC1c1cccc(Cl)c1 (configuration not stated) | 0.631 | 2.2 |  |

More lines, now with the values ahead:

| Kb (Histamine H1 receptor [1]) [µM] | IC50 (Histamine H1 receptor [2]) [µM] | IC50 (Histamine H1 receptor [3]) [µM] | SMILES |
| --- | --- | --- | --- |
| 2.51 | 21 |  | CN(C)CCCN1C(=O)CSC1c1ccc(Cl)cc1 (configuration not stated) |
|  |  | > 100 | CN(C)CCCN1C(=O)CSC1c1ccncc1 (configuration not stated) |
| 1 | 40 |  | CN(C)CCCN1C(=O)CSC1c1ccc(N)cc1 (configuration not stated) |
| 0.0398 | 2.3 |  | CN(C)CCCN1C(=O)CSC1c1ccc(Br)cc1 (configuration not stated) |
| 0.0794 | 24 |  | CN(C)CCCN1C(=O)CSC1c1ccc(F)cc1 (configuration not stated) |
| 3.98 | > 100 |  | CN(C)CCCN1C(=O)CSC1c1cccc([N+](=O)[O-])c1 (configuration not stated) |
|  | > 100 |  | CN(C)CCN1C(=O)CSC1c1ccccc1 (configuration not stated) |

Source: ChEMBL document CHEMBL1125507, “Synthesis and antihistaminic activity of some thiazolidin-4-ones” (J Med Chem, 1992)
